Measurements: ChEMBL document CHEMBL1130379, “3-[2-(Pyrrolidin-1-yl)ethyl]indoles and 3-[3-(piperidin-1-yl)propyl]indoles: agonists for the h5-HT1D receptor with high selectivity over the h5-HT1B subtype” (J Med Chem, 1997)

Tests used:
[1] = efficacy relative to 5-HT; format: functional
Summary of the method: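 Agonist-induced [35S]GTPγS binding in CHO cells stably transfected with human 5-HT1D receptors. Intrinsic efficacy is expressed as percent of the maximal 5-HT response.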

[2] = molecular target: Serotonin 1 receptors; 5-HT1B & 5-HT1D (Homo sapiens) (UniProt P28222+P28221); experiment: Binding selectivity for 5-HT 1D/1B receptors; format: protein assay
[3] = Percent efficacy relative to 5-HT; format: functional
Summary of the method: (§1)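 Agonist-induced [35S]GTPγS binding was measured in CHO cells stably transfected with human 5-HT1D receptors. The output was EC50 together with intrinsic efficacy, expressed as percent of the maximal 5-HT response.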

[4] = molecular target: T1, 5-hydroxytryptamine receptor 1D (Homo sapiens, UniProt P28221); experiment: Measurement of agonist induced [35S]GTP-gamma-S, binding in CHO cells stably transfected with 5-hydroxytryptamine 1D receptor.; format: functional, cell-based; summary of the method: as §1
[5] = molecular target: T1, 5-hydroxytryptamine receptor 1D; experiment: Binding affinity by displacement to human cloned 5-hydroxytryptamine 1D receptor in CHO cells by [3H]5-HT displacement.; format: cell-based
Summary of the method: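 Cloned human 5-HT1D receptors were stably expressed in CHO cells. Compounds displaced [3H]-5-HT, used at the receptor's KD, and IC50 was read from the displacement. Values are the mean of two independent determinations, each run in triplicate.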

[6] = molecular target: 5-hydroxytryptamine receptor 1B (Homo sapiens, UniProt P28222); experiment: Binding affinity to human cloned 5-hydroxytryptamine 1B receptor in CHO cells by [3H]5-HT binding displacement.; format: cell-based
Chain of 5-hydroxytryptamine receptor 1B (P28222 whole entry): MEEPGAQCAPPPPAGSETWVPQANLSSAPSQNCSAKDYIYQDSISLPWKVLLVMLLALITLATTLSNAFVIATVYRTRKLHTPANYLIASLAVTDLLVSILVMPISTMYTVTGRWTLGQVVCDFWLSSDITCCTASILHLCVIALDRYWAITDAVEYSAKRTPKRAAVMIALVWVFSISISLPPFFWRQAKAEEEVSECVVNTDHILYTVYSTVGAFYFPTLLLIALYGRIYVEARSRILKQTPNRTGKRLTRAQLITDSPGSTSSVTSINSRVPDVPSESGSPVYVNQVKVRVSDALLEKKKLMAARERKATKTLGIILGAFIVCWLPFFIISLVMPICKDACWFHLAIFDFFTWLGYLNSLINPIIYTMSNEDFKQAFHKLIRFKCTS

T1 sequence (P28221 whole entry): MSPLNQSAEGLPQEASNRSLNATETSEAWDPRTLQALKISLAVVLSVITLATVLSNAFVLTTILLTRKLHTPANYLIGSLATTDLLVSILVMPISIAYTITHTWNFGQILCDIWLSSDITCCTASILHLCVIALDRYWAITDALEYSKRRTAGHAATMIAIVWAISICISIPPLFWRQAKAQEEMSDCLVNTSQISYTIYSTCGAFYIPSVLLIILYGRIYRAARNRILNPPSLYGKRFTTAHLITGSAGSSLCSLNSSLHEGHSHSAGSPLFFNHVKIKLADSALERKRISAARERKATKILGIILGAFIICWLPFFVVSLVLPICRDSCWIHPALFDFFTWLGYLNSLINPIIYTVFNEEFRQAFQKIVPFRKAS

SMILES	Efficacy [1] [%]	Selectivity ratio [2]	Efficacy [3] [%]	EC50 [4] [nM]	IC50 [5] [nM]	IC50 [6] [nM]
CNS(=O)(=O)Cc1ccc2[nH]cc(CCN(C)C)c2c1	100					
c1ccc(CNCC2CCN(CCc3c[nH]c4ccc(-n5cnnc5)cc34)C2)cc1 (single isomer, unassigned)		31	102	4.1	1.6	50
c1ccc(CO[C@@H]2CCN(CCc3c[nH]c4ccc(-n5cnnc5)cc34)C2)cc1 (stereo in doubt; 4c) [listing 1 of 2 here]		12	84			
CN(Cc1ccccc1)C1CCN(CCCc2c[nH]c3ccc(-n4cnnc4)cc23)CC1		66	94	1.6	2.2	145
CN(Cc1ccccc1)C[C@@H]1CCN(CCc2c[nH]c3ccc(-n4cnnc4)cc23)C1		47	102	1.6	0.7	33
c1ccc(CO[C@@H]2CCN(CCc3c[nH]c4ccc(-n5cnnc5)cc34)C2)cc1 (stereo in doubt; 4b) [listing 1 of 2 here]		23	81			
c1ccc(CO[C@@H]2CCN(CCc3c[nH]c4ccc(-n5cnnc5)cc34)C2)cc1 (stereo in doubt; 4b) [listing 2 of 2 here]				15	6.3	146
CN(Cc1ccccc1)[C@@H]1CCN(CCc2c[nH]c3ccc(-n4cnnc4)cc23)C1		5.5			38	210
CN(Cc1ccccc1)CC1CCN(CCCc2c[nH]c3ccc(-n4cnnc4)cc23)CC1		29	93	0.9	0.95	28
CN(C)CCc1c[nH]c2ccc(-n3cnnc3)cc12		4.7	117	0.45	0.3	1.4
O=C(c1ccc(F)cc1)C1CCN(CCn2c(=O)[nH]c3ccccc3c2=O)CC1 [KETANSERIN]		25			260	6500
c1ccc(CNC[C@@H]2CCN(CCc3c[nH]c4ccc(-n5cnnc5)cc34)C2)cc1		94	100	0.93	0.5	47
C[C@@H](NC1CCN(CCCc2c[nH]c3ccc(-n4cnnc4)cc23)CC1)c1ccccc1		100	96	1.5	0.35	35
CN(C)CCc1c[nH]c2ccc(Cn3cncn3)cc12			90			
OC[C@H](NC1CCN(CCCc2c[nH]c3ccc(-n4cnnc4)cc23)CC1)c1ccc(F)cc1		206	104	1.1	0.9	185
c1ccc(CO[C@@H]2CCN(CCc3c[nH]c4ccc(-n5cnnc5)cc34)C2)cc1 (stereo in doubt; 4c) [listing 2 of 2 here]				33	23	280
c1cc2[nH]cc(CCCN3CCCCC3)c2cc1-n1cnnc1		0.6			24	15
c1cc2[nH]cc(CCN3CCCCC3)c2cc1-n1cnnc1		3			200	568
OC[C@H](NC1CCN(CCCc2c[nH]c3ccc(-n4cnnc4)cc23)CC1)c1ccccc1		88	95	1.8	1.3	114
c1ccc(COC[C@@H]2CCN(CCc3c[nH]c4ccc(-n5cnnc5)cc34)C2)cc1		38	68	2.1	2.3	88
c1ccc(CNC2CCN(CCCc3c[nH]c4ccc(-n5cnnc5)cc34)CC2)cc1		26	76	8	4.8	125
c1cc2[nH]cc(CCN3CCCC3)c2cc1-n1cnnc1		9	120	2.6	3.4	30.2
